# In ChEMBL document CHEMBL3813647, “Discovery of an Orally Active and Liver-Targeted Prodrug of 5-Fluoro-2'-Deoxyuridine for the Treatment of Hepatocellular Carcinoma” (J Med Chem, 2016):
# How the values were obtained:
# Mus musculus [1] = experiment: Toxicity in KM mouse implanted with mouse H22 cells assessed as body weight level at 130 mg/kg administered daily through oral gavage after 8 days (reference value: 21.7 to 22.3 g); assay type: organism-based; conditions: in vivo, 192 h
# Liver [2] = experiment: Cmax in Sprague-Dawley rat liver assessed as FDUR formation at 52.17 mg/kg administered through oral gavage measured up to 24 hrs by HPLC-MS/MS analysis; assay type: ADME, organism-based; parameters: dose 52.17 mg/kg, route oral; conditions: in vivo
# Procedure, shortened: (§1)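 Male Sprague-Dawley rats (220 ± 20 g), single gavage of 0.096 mmol/kg. FDUR was dosed in H2O; the prodrugs were dosed in 20% hydroxypropyl-β-cyclodextrin. n = 3 per time point, sampled at 0.25–24 h. Plasma (EDTA-K2, cardiac puncture) and freeze-clamped liver were homogenized in 20 mM EDTA-K2/70% MeOH. Analytes measured by HPLC-MS/MS in ESI negative mode.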
# Plasma [3] = experiment: (§2) AUC (infinity) in Sprague-Dawley rat plasma assessed as (S)-2-((R)-(((2R,3S,5R)-5-(5-fluoro-2,4-dioxo-3,4-dihydropyrimidin-1(2H)-yl)-3-hydroxytetrahydrofuran-2-yl)methoxy)(2-methylbenzyloxy)phosphorylamino)propanoate formation at 52.17 mg/kg administered through oral gavage measured up to 24 hrs by HPLC-MS/MS analysis; assay type: ADME, organism-based; parameters: dose 52.17 mg/kg, time infinity, route oral; conditions: in vivo; procedure, shortened: as §1
# Liver [4] = experiment: AUC (infinity) in Sprague-Dawley rat liver assessed as 5-FU formation at 52.17 mg/kg administered through oral gavage measured up to 24 hrs by HPLC-MS/MS analysis; assay type: ADME, organism-based; parameters: dose 52.17 mg/kg, route oral, time infinity; conditions: in vivo; procedure, shortened: as §1
# Mus musculus [5] = experiment: Toxicity in KM mouse implanted with mouse H22 cells assessed as body weight level at 65 mg/kg administered daily through oral gavage after 8 days (reference value: 21.7 to 22.3 g); assay type: organism-based; conditions: in vivo, 192 h
# Liver [6] = experiment: Drug metabolism in Sprague-Dawley rat liver assessed as o-methylhippuric acid formation; assay type: ADME, tissue-based
# Liver [7] = experiment: Cmax in Sprague-Dawley rat liver assessed as (S)-2-((R)-(((2R,3S,5R)-5-(5-fluoro-2,4-dioxo-3,4-dihydropyrimidin-1(2H)-yl)-3-hydroxytetrahydrofuran-2-yl)methoxy)(2-methylbenzyloxy)phosphorylamino)propanoate formation at 52.17 mg/kg administered through oral gavage measured up to 24 hrs by HPLC-MS/MS analysis; assay type: ADME, organism-based; parameters: dose 52.17 mg/kg, route oral; conditions: in vivo; procedure, shortened: as §1
# H22 = experiment: Antitumor activity against mouse H22 cells implanted in KM mouse assessed as tumor growth inhibition at 65 mg/kg administered daily through oral gavage after 8 days; assay type: functional; conditions: 192 h
# Procedure, shortened: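 Syngeneic H22 hepatoma: 2 × 10⁶ cells injected s.c. in the axilla (0.9% saline) of female KM mice, n = 10 per group. From day 2, daily oral gavage for 8 days. Test agent given in 35% PEG400; sorafenib suspended in 0.5% CMC-Na. Tumor weight taken on day 8; inhibition rate calculated versus the vehicle group.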
# Mus musculus [8] = experiment: Toxicity in KM mouse assessed as damage to spleen at 2 to 3 g/kg, administered through oral gavage after 15 days; conditions: in vivo, 360 h
# Liver [9] = experiment: Drug metabolism in Sprague-Dawley rat liver S9 fraction assessed as (S)-2-((R)-(((2R,3S,5R)-5-(5-fluoro-2,4-dioxo-3,4-dihydropyrimidin-1(2H)-yl)-3-hydroxytetrahydrofuran-2-yl)methoxy)(2-methylbenzyloxy)phosphorylamino)propanoate formation at 20 ug/mL after 20 mins by HPLC-MS/MS analysis; assay type: ADME, subcellular; conditions: s9, 20 min, TDE = time-dependent effect
# Procedure, shortened: (§3)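 Rat liver S9 (10 mg/mL) incubated with compound at 20 μg/mL. Parent, intermediate A and FdUMP followed over time by HPLC-MS/MS. Negative control run without NADPH.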
# [10] = Cytotoxicity against human LO2 cells assessed as reduction in cell viability after 72 hrs by MTT assay; assay type: cell-based; conditions: L02, 72 h
# Procedure, shortened: (§4)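 Cells in RPMI-1640 with 10% FBS, seeded at 4 × 10³ per well and attached for 24 h. Compound (DMSO ≤0.5% final) added for 72 h at 37 °C, 5% CO2. Viability read by MTT. IC50 set against 0.5% DMSO-treated cells taken as 100% viable. Mean of two independent experiments, each run in triplicate.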
# Plasma [11] = experiment: Drug metabolism in Sprague-Dawley rat plasma assessed as o-methylhippuric acid formation; assay type: ADME, cell-free
# Mus musculus [12] = experiment: Toxicity in KM mouse assessed as damage to liver at 2 to 3 g/kg, administered through oral gavage after 15 days; conditions: in vivo, 360 h
# [13] = Half life in rat plasma by HPLC analysis; assay type: ADME, cell-free
# Procedure, shortened: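 Rat plasma, 37 °C. Compound added from a 2.5 mM stock, sampled at 0–24 h, quenched with MeOH. Analyzed by HPLC-UV at 267 nm (C8 column, MeOH:H2O 68:32). Triplicate samples.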
# [14] = Cytotoxicity against human SMMC7721 cells assessed as reduction in cell viability after 72 hrs by MTT assay; assay type: functional, cell-based; conditions: SMMC-7721, 72 h; procedure, shortened: as §4
# [15] = Ratio of metabolite A AUC (infinity) in Sprague-Dawley rat liver to (S)-2-((R)-(((2R,3S,5R)-5-(5-fluoro-2,4-dioxo-3,4-dihydropyrimidin-1(2H)-yl)-3-hydroxytetrahydrofuran-2-yl)methoxy)(2-methylbenzyloxy)phosphorylamino)propanoate AUC (infinity) in Sprague-Dawley rat plasma at 52.17 mg/kg administered through oral gavage; assay type: ADME, organism-based; conditions: in vivo
# Liver [16] = experiment: as §2, with “liver” for “plasma”; assay type: ADME, organism-based; parameters: dose 52.17 mg/kg, route oral, time infinity; conditions: in vivo; procedure, shortened: as §1
# [17] = Half life in human plasma by HPLC-MS/MS analysis; assay type: ADME, cell-free
# Procedure, shortened: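 Compound at 1 μg/mL final in dog or human plasma, 37 °C. Sampled at 0–24 h and quenched with ice-cold MeOH containing internal standard. Parent measured by LC-MS/MS in ESI negative mode; t1/2 calculated from percent remaining versus 0 h.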
# Liver [18] = experiment: Drug metabolism in Sprague-Dawley rat liver S9 fraction assessed as FdUMP formation at 20 ug/mL after 20 mins by HPLC-MS/MS analysis in absence of NADPH; assay type: ADME; conditions: s9, 20 min; procedure, shortened: as §3
# [19] = Ratio of FdUMP AUC (infinity) in Sprague-Dawley rat liver to FDUR AUC (infinity) in Sprague-Dawley rat plasma at 52.17 mg/kg administered through oral gavage; assay type: ADME, organism-based; conditions: in vivo
# Procedure, shortened: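 Male Sprague-Dawley rats (220 20 g), single gavage of 0.096 mmol/kg prodrug in 20% hydroxypropyl-β-cyclodextrin. Blood by cardiac puncture under isoflurane and liver at 0.25–24 h, n = 3 per time point. Liver freeze-clamped and homogenized in 20 mM EDTA-K2/70% MeOH. FdUMP (liver) and FDUR (plasma) by HPLC-MS/MS, negative ESI. Index = AUC(inf) liver FdUMP / AUC(inf) plasma FDUR.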
# Mus musculus [20] = experiment: Toxicity in KM mouse assessed as damage to heart at 2 to 3 g/kg, administered through oral gavage after 15 days; conditions: in vivo, 360 h
# Plasma [21] = experiment: AUC (infinity) in Sprague-Dawley rat plasma assessed as FDUR formation at 52.17 mg/kg administered through oral gavage measured up to 24 hrs by HPLC-MS/MS analysis; assay type: ADME, organism-based; parameters: dose 52.17 mg/kg, time infinity, route oral; conditions: in vivo; procedure, shortened: as §1
# Mus musculus [22] = experiment: Toxicity in KM mouse assessed as weight loss at 2 to 3 mg/kg, administered through oral gavage after 1 to 5 days; assay type: organism-based; conditions: in vivo, in the assay text read “2 to 3 g/kg” for “2 to 3 mg/kg”
# Procedure, shortened: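 Female KM mice (20 2 g), fasted overnight, 5 per group. Single oral gavage at 2 or 3 g/kg in 57% hydroxypropyl-β-cyclodextrin. Watched continuously for 4 h, intermittently to 24 h, then occasionally to day 15 for weight, appetite and behaviour. Mean body weight change tracked days 1–15. Organs examined macroscopically at sacrifice on day 15.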
compound,measurement,setting,value
Cc1ccccc1CO[P@](=O)(N[C@@H](C)C(=O)OC(C)C)OC[C@H]1O[C@@H](n2cc(F)c(=O)[nH]c2=O)C[C@@H]1O,Activity,Mus musculus [1],23.8 g
same,Cmax,Liver [2],747 ng/g
same,AUC,Plasma [3],316 ng·h/mL
same,AUC,Liver [4],257 ng·h/g
same,Activity,Mus musculus [5],25.9 g
same,Drug metabolism,Liver [6],metabolite_detected
same,Cmax,Liver [7],3673 ng/g
same,inhibition in vivo at 65 mg/kg,H22,44.2%
same,Activity,Mus musculus [8],Non-toxic
same,Drug metabolism,Liver [9],tde
same,IC50,[10],412 µM
same,Drug metabolism,Plasma [11],metabolite_detected
same,Activity,Mus musculus [12],Non-toxic
same,half-life,[13],< 4.98 min
same,IC50,[14],250 µM
same,Ratio AUC,[15],17.4
same,AUC,Liver [16],5509 ng·h/g
same,half-life,[17],> 1440 min
same,Drug metabolism,Liver [18],metabolite_notdetected
same,Ratio AUC,[19],20.9
same,Activity,Mus musculus [20],Non-toxic
same,AUC,Plasma [21],26 ng·h/mL
same,Activity,Mus musculus [22],Non-toxic
